# TAAR1 ag: agonists of human TAAR1; Q96RJ0; CHO RD-HGA16 TAAR1, Fluo-8 calcium fluorescence; vehicle wells 0%, saturating PEA agonist 100%; activation, % at 3 µM; 360,000 tested, 0.99% active;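 active = activation above the mean activation of all test compounds in the run plus 3 SD, cut at about 38% in these data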
#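 Test system: RD-HGA16 (CHO) cells co-expressing Gα16 and hTAAR1 | Doses: Single dose, 3 µM | Schedule: 17-24 h seeding, 75 min 37 °C dye, 30 min RT | Evaluation: % activation from peak over basal fluorescence ratio, DMSO-to-PEA scaled | Technique: Kinetic Fluo-8 calcium fluorescence | Benchmarks: Low control DMSO, high control PEA (EC100)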
# TAAR1 antagonist: antagonists of human TAAR1 | inhibition, % at 3 µM | Q96RJ0 | CHO RD-HGA16 TAAR1, Fluo-8 calcium fluorescence, antagonist | 360,000 tested, 1.5% active;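 active = inhibition above a per-plate cutoff, the mean inhibition of test compounds on that plate plus 3 SD, cut at about 49% in these data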;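 note: 0% = DMSO plus EC80 beta-PEA response and 100% = DMSO alone without agonist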
#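 Test system: RD-HGA16 CHO cells with stable hTAAR1 and Gα16 / Probe or stimulus: EC80 β-phenethylamine stimulus / Times: seeding 17-24 h prior, 75-min 37 °C, 30-min RT dye loading / Detection: Fluo-8 calcium-sensitive fluorescence / Read-out basis: % inhibition scaled between DMSO and EC80 PEA controls / Repeats: singlicate, one well per test compound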
# OX1R antag-1: antagonists of human orexin 1 receptor (OX1R) | 330,000 tested, 1.8% active | O43613 | inhibition, % at 6.6 µM | OX1R-expressing cells, FRET antagonist read-out; in the data active = inhibition mostly above about 38%, no sharp cut-off; inactive = mostly below about 40%;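 note: 0% = agonist challenge alone and 100% = reference antagonist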
# OX1R antag-2: blocks the human orexin 1 receptor | inhibition, % at 5 µM | CHO/OX1R cells, Fluo-8 calcium fluorescence, orexin A | O43613 | AID 434989 | 330,000 tested, 0.43% active;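 active = inhibition above its plate's threshold, mean inhibition of all tested compounds on the plate plus 3 SD, cut at about 37% in these data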;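 note: 0% = orexin A challenge wells and 100% = SB-334867-A antagonist wells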
# CHO parental Ca: counter-screen for OX1R antagonists: effect in parental CHO cells | parental CHO-K1, ATP-induced calcium, Fluo-8 fluorescence | inhibition, % at 5.6 µM | 330,000 tested, 0.63% active | AID 463079;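 active = inhibition above that plate's mean sample inhibition plus 3 SD, cut at about 26% in these data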;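 note: 0% = ATP-challenged DMSO wells and 100% = DMSO wells without ATP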
#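 material = parental CHO cells | also added = ATP as calcium-mobilizing challenge | dosing = single point at 5.6 µM | detection = intracellular calcium via Fluo-8 no-wash fluorescent dye | read-out = % inhibition | benchmarks = low control ATP plus DMSO, high control DMSO only | repeats = one well per compound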
# GPR7 antag: human neuropeptides B/W receptor 1 antagonism | P48145 | GPR7-expressing cells, fluorescence antagonist assay | inhibition, % at 4.4 µM | 290,000 tested, 1.1% active; in the data active = inhibition above about 16%, passing the limit was not always enough;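 note: cells stimulated with the agonist NPW; 0% = agonist with vehicle and 100% = vehicle without agonist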
# Target sequence (P48145 whole entry, looked up): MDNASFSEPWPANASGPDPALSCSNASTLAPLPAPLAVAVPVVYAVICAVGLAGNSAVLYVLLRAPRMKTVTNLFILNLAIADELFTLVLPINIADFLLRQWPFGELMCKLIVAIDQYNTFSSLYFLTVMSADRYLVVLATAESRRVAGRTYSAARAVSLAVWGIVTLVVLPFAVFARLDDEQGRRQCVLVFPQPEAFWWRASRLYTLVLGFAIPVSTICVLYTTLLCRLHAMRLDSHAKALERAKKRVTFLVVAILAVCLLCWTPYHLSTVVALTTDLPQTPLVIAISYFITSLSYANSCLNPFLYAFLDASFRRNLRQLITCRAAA
# OX1R HTRF confirm: confirmation of human orexin 1 receptor antagonists, HTRF format; shares compounds with OX1R antag-1; OX1R-expressing cells, HTRF antagonist assay; inhibition, % at 6.6 µM; 1,800 tested, 49% active; in the data active = inhibition above about 55%;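 note: CHO cells expressing OX1R stimulated with orexin A at about EC80; 0% = agonist challenge alone and 100% = reference antagonist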
# CHO-K1 HTRF: signal in parental CHO-K1 cells, OX1R antagonist counter-screen. inhibition, % at 6.6 µM. 1,800 tested, 48% active. shares compounds with OX1R antag-1. HTRF counterscreen. AID 493232; in the data active = inhibition above about 17%;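 note: 0% = agonist challenge with vehicle and 100% = vehicle alone without agonist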
# TAAR1 nonsel count: nonselective antagonism, TAAR1 counter-screen | shares compounds with TAAR1 antagonist | counterscreen cell line, calcium fluorescence, antagonist mode | inhibition, % at 3 µM | 2,400 tested, 77% active; in the data active = inhibition above about 22%;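 note: CHO-Ga16 host cells stimulated with ATP at an EC80 level; 0% = agonist EC80 plus vehicle and 100% = vehicle without agonist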
# TAAR1 ant conf: confirmation of human TAAR1 antagonists | shares compounds with TAAR1 antagonist | TAAR1-expressing cells, fluorescence antagonist read-out | inhibition, % at 3 µM | 2,400 tested, 40% active | AID 651785; in the data active = inhibition above about 49%;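 note: CHO-Ga16 host cells challenged with agonist PEA near its EC80; 0% = agonist at EC80 plus vehicle and 100% = vehicle with no agonist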
# Ga16 nonsel ag: nonselective Ga16 agonism, counter-screen; shares compounds with TAAR1 antagonist; Ga16-expressing cells, calcium fluorescence, agonist counterscreen; activation, % at 3 µM; 2,400 tested, 18% active; in the data active = activation above about 12%;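 note: 0% = vehicle wells and 100% = saturating stimulus response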
# TAAR1 ag counter: TAAR1 agonism, antagonist counter-screen; shares compounds with TAAR1 antagonist; hTAAR1 cell line, fluorescence activation, agonist mode; AID 651955; 2,400 tested, 2% active; activation, % at 3 µM; in the data active = activation above about 37%;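 note: CHO cells stably expressing TAAR1 with calcium dye readout; 0% = DMSO vehicle and 100% = full agonist response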
# Active calls of the source: *; . = no result shown. Compounds with a hit are over-represented: about 4.5% of the library has one in this group of screens.
SMILES,TAAR1 ag,TAAR1 antagonist,OX1R antag-1,OX1R antag-2,CHO parental Ca,GPR7 antag,TAAR1 nonsel count,TAAR1 ant conf,Ga16 nonsel ag,TAAR1 ag counter,others
Cc1cc(C)c2[nH]c3nc(SCC(=O)O)nnc3c2c1,9.6,-5.6,104.3*,0.6,-9.3,-22.2,.,.,.,.,OX1R HTRF confirm=25.8;CHO-K1 HTRF=13.7
CCCNNC(=O)C(O)(c1ccccc1)c1ccccc1,-0.7,5.4,29.2,-15.1,0.5,-0.2,.,.,.,.,
O=C(CSc1nnc(SCc2ccccc2)s1)N/N=C/c1c[nH]c2ccccc12,4.6,0.3,.,.,.,2.4,.,.,.,.,
Cn1cnnc1SCCNS(=O)(=O)c1cccc([N+](=O)[O-])c1,2.4,-21.3,44.1,-6.3,-5.5,-0.9,.,.,.,.,
Cc1c(NC(=O)CN2C(=O)C(=O)c3ccccc32)c(=O)n(-c2ccccc2)n1C,2.6,-10.8,80.3*,-15.6,-12.5,-13.7,.,.,.,.,OX1R HTRF confirm=53.3;CHO-K1 HTRF=50.9*
Cc1cc(NCc2ccccc2)nc(N2CCOCC2)n1,10.8,-0.5,15.1,-9.5,-5.0,2.0,.,.,.,.,
O=C(N/N=C/c1ccc([N+](=O)[O-])s1)c1ccccc1,1.0,17.8,107.3*,-4.1,-10.7,-1.9,.,.,.,.,OX1R HTRF confirm=36.0;CHO-K1 HTRF=51.8*
O=C(COC(=O)CCCNC(=O)c1ccc(Cl)cc1)NC1CC1,1.0,-11.9,-0.5,-11.7,-5.4,3.9,.,.,.,.,
COc1ccccc1OCCCOc1ccc(/C=C2\SC(=O)NC2=O)cc1OC,10.6,82.2*,77.8*,-16.6,-10.6,2.8,33.6*,52.5*,8.5,5.2,OX1R HTRF confirm=69.8*;CHO-K1 HTRF=12.7
Cc1ccc(OCC(=O)NC(=S)Nc2cccc(NC(=O)c3ccccc3Cl)c2)cc1,0.7,5.8,7.2,-14.2,-17.6,-5.2,.,.,.,.,
Cc1sc2ncnc(N3CCC(C(=O)NNC(=O)c4ccccc4Cl)CC3)c2c1C,8.6,8.8,8.2,-15.6,-8.3,-15.0,.,.,.,.,
Cc1nc2c(C(=O)Nc3ccc(N4CCCC(O)C4)cc3)snc2c(=O)[nH]1 (stereo not drawn),0.4,-22.6,94.8*,2.9,-1.8,4.3,.,.,.,.,OX1R HTRF confirm=38.5;CHO-K1 HTRF=58.7*
CCOC(=O)C1CCCN(C2=C(NS(=O)(=O)c3ccc(Br)cc3)C(=O)c3ccccc3C2=O)C1 (stereo not drawn),20.8,61.7*,89.3*,-11.8,-20.4,-15.4,26.1*,38.1,-0.1,12.3,OX1R HTRF confirm=72.9*;CHO-K1 HTRF=77.4*
CCCCCCSc1ccc(-c2nc3ccc(C)cn3c2NCc2ccccc2)cc1OC,-1.5,2.5,31.9,-54.6,-23.0,.,.,.,.,.,
Cc1ccc(S(=O)(=O)Nc2ccccc2N=Cc2ccc([N+](=O)[O-])cc2[N+](=O)[O-])cc1,12.6,64.2*,.,.,.,.,-3.9,-2.6,0.1,5.9,
CCCn1c(SCC(=O)c2c(C)[nH]c(C)c2C(=O)OCC)nc2ccccc21,12.0,49.3*,25.9,-26.1,-31.1,-1.4,17.6,33.6,10.2,15.5,
Cc1cccc(Cn2nc(C(C)(C)C)cc2C(=O)Nc2ccc(F)cc2)c1,4.7,69.9*,64.0,17.0,4.6,-16.6,30.9*,48.5,2.6,6.5,
OC1OC2COC(c3ccccc3)OC2C(O)C1O (stereo not drawn),0.6,-11.4,.,.,.,.,.,.,.,.,

# Screening results from PubChem.
